Hits are enriched below; roughly 1.8% of the tested compounds scored in any of these assays.
Hck-Nef inh = inhibitors of human Hck kinase activated by Nef; AID 463187; actives 0.68% (n = 220,000); inhibition, % at 20 µM; Recombinant Hck-YEEI plus Nef, Z-Lyte FRET kinase assay; P08631;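 active = Hck-Nef kinase inhibition above about 50%, limit read from the data; inactive = inhibition below that limit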
Runt-SMMHC FRET = inhibitors of human RUNX1 Runt domain binding to CBFb-SMMHC. Cerulean-Runt/Venus-CBFb-SMMHC FRET ratio 530/480, 1 h. inhibition, % at 20 µM. actives 0.74% (n = 220,000);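 active = mean inhibition across duplicate retests at 20 µM reaching about 50%, limit read from the data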;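 note: inhibitors lower the FRET ratio by blocking Runt binding to CBFb-SMMHC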
Target sequence (Q01196 whole entry, looked up, the tested form may be a part): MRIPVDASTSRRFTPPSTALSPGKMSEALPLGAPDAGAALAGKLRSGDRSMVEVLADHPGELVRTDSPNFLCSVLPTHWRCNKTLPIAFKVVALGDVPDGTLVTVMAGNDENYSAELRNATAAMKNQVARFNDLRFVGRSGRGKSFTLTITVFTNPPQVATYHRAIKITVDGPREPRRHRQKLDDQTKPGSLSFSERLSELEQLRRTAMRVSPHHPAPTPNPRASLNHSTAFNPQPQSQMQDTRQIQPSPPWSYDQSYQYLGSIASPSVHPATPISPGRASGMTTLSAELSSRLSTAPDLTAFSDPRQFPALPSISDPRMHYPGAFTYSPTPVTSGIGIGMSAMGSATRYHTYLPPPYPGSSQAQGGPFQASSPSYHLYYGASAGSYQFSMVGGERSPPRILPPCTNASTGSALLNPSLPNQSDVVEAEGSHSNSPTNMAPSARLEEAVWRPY
Target sequence (Q13951 whole entry, looked up, the tested form may be a part): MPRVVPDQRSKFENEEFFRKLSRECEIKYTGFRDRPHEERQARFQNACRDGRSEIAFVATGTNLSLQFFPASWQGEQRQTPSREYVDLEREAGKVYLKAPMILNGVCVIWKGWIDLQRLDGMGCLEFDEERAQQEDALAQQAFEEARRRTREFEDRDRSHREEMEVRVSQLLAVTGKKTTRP
Runt-CBFb FRET = blocks binding of human RUNX1 Runt domain to CBFb; Cerulean-Runt/Venus-CBFb FRET ratio 530/480, 1 h; actives 0.46% (n = 220,000); inhibition, % at 20 µM; Q01196+Q13951; AID 1496;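 active = inhibition over about 50% at 20 µM in the single-dose screen, limit read from the data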
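Assay system: Cerulean-Runt domain fusion protein, energy donor; Signal: fluorescence energy transfer, 422 nm excitation, 530/480 nm emission; Timing: 1 h compound exposure, room temperature; Control set: unlabeled CBFb; Medium: Tris buffer pH 7.5 with salts and BSA; Compound: single test concentration of 20 µM, 1% DMSO final; Probe or stimulus: Venus-CBFb 100 nM.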
RanGTP-Imp inh = disruptors of Ran-importin-beta complex formation – biochemical, FRET, CFP-Ran, YFP-importin-beta, homogeneous, primary screen; inhibition, % (test concentration not listed); actives 1.1% (n = 300,000); AID 2216; cell-free CFP-Ran/YFP-importin-beta FRET ratio;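 active = more than half of the replicate wells show a fall in the fluorescence ratio signal beyond about 16%, limit read from the data, passing the limit was not always enough; inconclusive = exactly half of the replicate wells pass the set limit; inactive = fewer than half of replicates pass the limit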
YIC counter = counter-screen YIC FRET for RanGTP-importin-beta inhibitors | Purified YIC probe, intramolecular FRET ratio YFP/CFP | shares compounds with RanGTP-Imp inh | AID 435026 | IC50, µM | actives 40% (n = 1,000);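 active = fitted half-maximal inhibitory concentration no more than tenfold above the top dose tested; inconclusive = flat fit with 30 to 70% activity, or poor fit; inactive = half-maximal concentration beyond tenfold above the top dose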
Hits are given with their value; . = inactive; ? = inconclusive; / = no result shown.

SMILES	Hck-Nef inh	Runt-SMMHC FRET	Runt-CBFb FRET	RanGTP-Imp inh	YIC counter
O=C(Nc1nc2ccc(S(=O)(=O)N3CCCCC3)cc2s1)c1cccnc1	.	.	.	22	.
CCOc1ccc(NC(=O)CN2C(=O)COc3ccc(Cl)cc32)cc1	.	.	.	18	.
CC(C)(C)c1cc(NC(=O)CSc2nncs2)n(-c2ccccc2)n1	.	.	.	?	/
CN1CCN(C(=O)c2cc3nc(-c4ccccc4)cc(C(F)(F)F)n3n2)CC1	.	.	.	22	.
CC1(C)CC(=O)C2=C(C1)NC(=O)NC2c1ccccc1 (configuration not stated)	.	.	.	.	/
O=C1NN(c2ccccc2)C(=O)/C1=C\c1ccccc1	/	/	/	.	/
Cc1cc(C)c2nc(N3CCOCC3)c(C#N)cc2c1	/	/	/	24	19
Nc1nc(CSc2nc3ccccc3s2)nc(N2CCCCC2)n1	.	.	.	36	.
Cc1ccn2c(=O)nc(SCC(=O)NCCc3ccccc3)nc2c1	/	/	/	.	/
Cc1ccccc1CC(=O)N1CC(C)OC(C)C1 (configuration not stated)	/	/	/	.	/
Cc1ccc(OCC(=O)NCCNC(=O)c2ccc(C)nc2)cc1	/	/	/	21	.
CCCC(C)c1nnc(NC(=O)COc2ccc3c(c2)OCO3)s1 (configuration not stated)	/	/	/	.	/
COC(=O)C1CCN(C(=O)/C=C/c2ccc3c(c2)OCO3)CC1	/	/	/	.	/
COc1ccc(NC(=O)c2ccc3snnc3c2)cc1	.	.	.	96	.
COC(=O)C1C(c2ccc(OC)cc2)C(C(=O)OC)S(=O)(=O)C(CCN2CCCCC2)S1(=O)=O (configuration not stated)	.	.	.	.	/
COC(=O)C1=C(C)NC2=C(C(=O)CCC2)C1c1ccsc1 (configuration not stated)	.	.	.	.	/
CCC(=O)C1CCCN(C(=O)CCc2nnc(C3(c4ccc(Cl)cc4)CCC3)o2)C1 (configuration not stated)	/	/	/	.	/
O=C(NCc1ccccc1C(F)(F)F)C1CC(c2ccc(C(F)(F)F)cc2)=NO1 (configuration not stated)	.	.	.	17	.
Cc1cc(C)c(C2=CC(c3ccccc3)n3ncnc3N2)cc1C (configuration not stated)	/	/	/	18.0	30.4
Cc1ccc(NC(=S)Nc2ccc(OC(F)F)c(Cl)c2)cc1F	.	.	.	.	/
CC(c1nc2ccccc2n1Cc1ccccc1)N1CCCCC1 (configuration not stated)	/	/	/	26	.
CCOC(=O)/C(N=Nc1sc(C(=O)OCC)c(C)c1C(=O)OCC)=C(\C)O	.	.	.	.	/
CCOc1ccc(N(CC(=O)NCCSCc2ccc(Cl)cc2)S(C)(=O)=O)cc1	/	/	/	.	/
O=S(=O)(NCCN1CCOCC1)c1ccc(F)c(Cl)c1	/	/	/	.	/
O=C(CCNC(=O)Cn1ccc2ccccc2c1=O)NCCCN1CCN(c2ccc(F)cc2)CC1	.	.	/	.	/
SMILES	Hck-Nef inh	Runt-SMMHC FRET	Runt-CBFb FRET	RanGTP-Imp inh	YIC counter
CC(=O)c1cc2c(cc1NC(=O)c1ccc(Cl)cc1)OCCO2	/	/	/	.	/
Cc1nc2ccccc2n1CC(=O)N1CC(=O)Nc2ccccc21	.	.	.	18	.
CC1=Nc2ccccc2/C1=C\c1sc(Nc2ccc(C)cc2)nc1O	.	.	.	21	.
COc1cc(NC(=O)c2n[nH]c(=O)c3ccccc23)cc(OC)c1	.	.	.	.	/
CSc1cccc(NC(=O)c2cccc3cccnc23)c1	/	/	/	.	/
Cc1cc(Nc2ccccc2)nc2cc(O)ccc12	.	64	.	18	49
CC(C)c1cccc(C(C)C)c1OCCCCCN1CCOCC1	/	/	/	.	/
Nc1c(C(=O)Nc2ccccc2)c2nc3ccccc3nc2n1CCCN1CCOCC1	.	.	.	28	30
Cc1nc2ncnn2c(N2CCCC(C(=O)Nc3ccccc3Br)C2)c1C (configuration not stated)	.	.	.	.	/
COc1ccc(NC(=O)CN2CCC(C(=O)c3ccc(F)cc3)CC2)c(OC)c1	/	/	/	.	/
CCOc1ccc2nc(SCC(=O)NCc3ccc4c(c3)OCO4)[nH]c2c1	.	.	.	30	.
CC#CC(=O)N1CCC(C(=O)Nc2ccc(Oc3ccccc3)nc2)CC1	/	/	/	17.6	.
O=C(/C=C/c1ccc[nH]1)c1ccccc1	.	.	.	23	32
COc1cccc(C(=O)NCC2CCCN(C(=O)c3ccc(C=O)cc3)C2)c1OC (configuration not stated)	/	/	/	.	/
CC(CC(F)(F)F)N1CCC(n2nccc2NC(=O)CCOc2ccccc2)CC1 (configuration not stated)	/	/	/	27	.
Cc1nc(N2CCN(C(=O)c3ccco3)CC2)nc2c1C(=O)CCC2	/	/	/	.	/
CC/C(=N\NC(=O)c1cc(C2CC2)[nH]n1)c1ccccc1	/	/	/	38	.
Cc1ccc2nc3c(cc(C#N)c(=N)n3CC3CCCO3)c(=O)n2c1 (configuration not stated)	/	.	.	/	/
COc1cc(CN2CCN(Cc3c[nH]c4ccccc34)CC2CCO)cc(OC)c1 (configuration not stated)	/	/	/	21	.
COc1ccc(-c2nc(/C=C3\C(C)=Nc4ccccc43)c(O)o2)cc1	.	.	.	28	.
C=CCN1C(=O)/C(=C2/Sc3ccccc3N2C)SC1=Nc1c(C)n[nH]c1C	.	.	.	.	/
Cc1nc2ccc(NC(=O)c3nn(CC(C)C)c(=O)c4ccccc34)cc2s1	.	.	.	20	.
O=C1CCCCN1CCCC(=O)N1CCCC(Nc2ccc(F)c(F)c2)C1 (configuration not stated)	/	/	/	.	/
Cc1ccc(C2(c3ccc(C)cc3)NC(=O)N(CC(N)=O)C2=O)cc1	/	/	/	.	/
Cc1ccc2sc(N3CCN(CCNC(=O)c4ccco4)CC3)nc2c1C	/	/	/	.	/
SMILES	Hck-Nef inh	Runt-SMMHC FRET	Runt-CBFb FRET	RanGTP-Imp inh	YIC counter
Oc1nc(Nc2ccc(F)cc2)sc1/C=C1\C=Nc2ccccc21	.	.	.	19	.
COc1cc(/C=N/NC(=O)c2cc(C)oc2C)ccc1O	.	.	.	24	.
COc1ccccc1C(=O)c1cc2ccc(O)cc2oc1=O	.	127	114	55	7.1
COC(=O)c1cc(=O)n2c(sc3ccccc32)c1C#N	.	88.1	66.3	44.8	4.11
CCCc1noc(-c2cccc([N+](=O)[O-])c2)n1	.	.	.	24	.
COC(=O)c1ccc(NC(=O)C(=O)N2CCN(C(=S)Nc3cccc(C)c3C)CC2)cc1	.	.	.	?	/
COc1ccc(C(=O)C2CCCN(C(=O)c3n[nH]c4c3CCCC4)C2)cc1OC (configuration not stated)	.	.	.	.	/
COC(=O)c1ccc(NC(=O)CSc2nc(=O)n3cccc(C)c3n2)cc1	/	/	/	.	/
O=C(Nc1ccccn1)c1ccc(S(=O)(=O)N2CCCCC2)cc1	/	/	/	.	/
Cc1c(CC(=O)O)c(=O)oc2c(C)c(OCc3ccc(F)cc3Cl)ccc12	/	/	/	.	/
O=C(O)/C=C/c1coc2ccc(F)cc2c1=O	.	.	.	.	/
Cc1cc(C(=O)O)ccc1-c1ccc(/C=C2\NC(=O)N(Cc3ccccc3Cl)C2=O)o1	.	68	.	22	0.91
c1cncc(CNC2CCCc3ccccc32)c1 (configuration not stated)	.	.	.	.	/
